Data set [1] in a line: cells. The format is functional, cell-based. The settings on record: Mus musculus, GT1-7.
A short description of data set [2]: Cytotoxicity against mouse GT1-7 cells at 1 uM. The format is cell-based. The note with it: gt1-7, 1 µM.
Data set [3] relates to Mus musculus. Put plainly: Survival of intraventricularly dosed mouse infected with human transmissible spongiform encephalopathies agent Fukuoka1 at 250 ug/kg, after 70 to 98 days post-infection. Type of data set: functional. The gist of the method:
(§1)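 4-week-old male ddY mice inoculated in the right temporal lobe with 20 μl of 10% FK-1 (Fukuoka-1) infected brain homogenate. Drug in 5% glucose/saline (10 mg/ml stock, 0.2-μm filtered) given at 250 μg/kg per day by intraventricular osmotic-pump infusion over the stated d.p.i. window. Vehicle-only controls. Mice examined daily for neurological signs; survival analysed by Kaplan–Meier.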

In data set [4] the test system is Mus musculus. Put plainly: Survival of intraventricularly dosed mouse infected with human transmissible spongiform encephalopathies agent Fukuoka1 at 250 ug/kg, after 42 to 70 days post-infection. Type of data set: functional. The gist of the method:
as §1

The subject of another data set is GT1-7. Put plainly: Effect on cellular form PrP expression in mouse GT1-7 cells. The format is functional, cell-based. The gist of the method: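 Uninfected GT1-7 mouse neuronal cells (~2 × 10^5 per well) treated 15 h after plating, from 100 mM DMSO stocks diluted in medium (solvent control 0.1%), for 72 h. Lysates in Triton X-100/DOC buffer, normalized to 2 mg protein/ml. PrPC detected by Western blot with SAF32 antibody and ECL, then scanned.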

Data set [5] is filed under the species Mus musculus. Nature of the data set: Binding affinity to recombinant mouse cellular form PrP (23-231).
Data set [6] in a line: cells. The format is functional, cell-based. The settings on record: Mus musculus, GT1-7, 72 h.
The species entered for data set [7] is Mus musculus. Put plainly: Stabilization of recombinant mouse cellular form PrP (23-231) conformation at 10 uM.

Active and inactive are the calls of the source. No cut-off for these calls is given here. A value given as a limit tells only on which side of the number the result lay.

The term IC50 denotes the concentration at which inhibition is half-maximal. Low values mean inhibition by little substance, high ones a need for much substance.

In the case of `O=C(N/N=C/c1cc(Cl)cc(Cl)c1O)c1cccc(I)c1`, in “cells [1]”, the IC50 is above 100 µM. For the same compound, the Activity result in data set [2] is on record as “Toxic”.

In “cells [1]”, `CCCCOC(=O)c1ccc2c(c1)C(=O)N(c1ccc(Oc3ccccc3)cc1)C2=O` gave an IC50 above 100 µM. Also, in data set [2], the Activity entry is listed as “Toxic”.

Compound `O=C(Nc1ccc2ccccc2c1)c1cccc(C(=O)Nc2ccc3ccccc3c2)c1` had an IC50 in the data set “cells [1]” above 100 µM. In addition, in data set [2], the Activity result is “Toxic”.

`O=S(=O)(c1cc(Cl)cc(Br)c1O)c1cc(Cl)cc(Br)c1O` registered an IC50 in “cells [1]” above 100 µM. Besides, the Activity entry in data set [2] was “Toxic”.

On to `CC(=O)[C@H]1CC[C@H]2[C@@H]3C[C@H](O)[C@@H]4C[C@H](O)CC[C@]4(C)[C@H]3CC[C@]12C`, for which the IC50 in the data set “cells [1]” is above 100 µM. For the same compound, the Activity entry in data set [2] is “Toxic”.

With `CS(=O)(=O)O[C@H]1C[C@H](n2cc(F)c(=O)[nH]c2=O)O[C@@H]1CO`, in the data set “cells [1]”, the IC50 was above 100 µM. Besides, the Activity entry in data set [2] is recorded as “Toxic”.

Consider `COc1ccc(NC(=O)c2cc(Br)ccc2I)cc1Cl`, for which, in “cells [1]”, the IC50 is above 100 µM. For the same compound, in data set [2], the Activity entry is recorded as “Toxic”.

`CCN(CCO)CCNc1ccc(C)c2sc3ccccc3c(=O)c12` returned an IC50 in the data set “cells [1]” above 100 µM. For the same compound, the Activity entry in data set [2] is “Toxic”.

Consider `Cc1ccc(N2C(=O)c3ccc(C(=O)OCC(C)C)cc3C2=O)cc1Cl`, for which, in “cells [1]”, the IC50 was above 100 µM. Moreover, in data set [2], the Activity entry is on record as “Toxic”.

Turning to `Cc1ccc(C(=O)Nc2cccc([N+](=O)[O-])c2C)cc1I`, the IC50 in the data set “cells [1]” was above 100 µM. Further, the Activity result in data set [2] is “Toxic”.

For `COc1ccc(C(=O)c2ccc(Br)c([N+](=O)[O-])c2)cc1C`, in the data set “cells [1]”, the IC50 was above 100 µM. Further, the Activity result in data set [2] was “Toxic”.

`COc1ccc(C(=O)NNC(=O)c2ccc(OC)c(I)c2)cc1Br` came in with an IC50 in the data set “cells [1]” above 100 µM. The Activity entry in data set [2] is reported as “Toxic”.

`O=C(Nc1ccc(Cc2ccc(NC(=O)C(Cl)(Cl)Cl)cc2)cc1)C(Cl)(Cl)Cl` gave an IC50 in “cells [1]” above 100 µM. In addition, the Activity result in data set [2] is on record as “Toxic”.

Take `O=C(CCl)Nc1ccc(Cc2ccc(NC(=O)CCl)cc2)cc1`: the IC50 in the data set “cells [1]” is above 100 µM. Besides, the Activity result in data set [2] was “Toxic”.

`C[C@]12CCC(=O)C=C1CC[C@@H]1[C@@H]2[C@@H](O)C[C@@]2(C)[C@H]1CC[C@]2(O)C(=O)COC(=O)CCC(=O)O` [HYDROCORTISONE HEMISUCCINATE ANHYDROUS] registered an IC50 in “cells [1]” above 100 µM. In addition, the Activity entry in data set [2] is listed as “Toxic”.

Take `O=C(c1cccc(I)c1)c1cccc(I)c1`: the IC50 in “cells [1]” was above 100 µM. For the same compound, the Activity result in data set [2] was “Toxic”.

Compound `Cc1sc(C(O)c2sc(C)c(C)c2I)c(I)c1C` displayed an IC50 in the data set “cells [1]” above 100 µM. Besides, the Activity result in data set [2] was “Toxic”.

Consider `O=c1n(S(=O)(=O)c2ccc(Cl)cc2)c2ccccc2n1S(=O)(=O)c1ccc(Cl)cc1`, for which, in the data set “cells [1]”, the IC50 is above 100 µM. For the same compound, the Activity result in data set [2] is listed as “Toxic”.

Regarding `C=CCc1cc(/C=C2/C(=O)NC(=S)N(CC=C)C2=O)cc(OC)c1O`, in the data set “cells [1]”, the IC50 is above 100 µM. Also, the Activity entry in data set [2] is listed as “Toxic”.

Take `O=C(c1ccc(I)c([N+](=O)[O-])c1)c1ccc(I)c([N+](=O)[O-])c1`: the IC50 in the data set “cells [1]” is above 100 µM. Also, the Activity result in data set [2] is recorded as “Toxic”.

In the data set “cells [1]”, `O=C(CN1CCOCC1)Nc1ccc(Cc2ccc(NC(=O)CN3CCOCC3)cc2)cc1` registered a half-inhibitory concentration (IC50) above 100 µM. Further, the Activity entry in data set [2] was “Toxic”.

In the case of `Cc1nc2c(n1CCO)C(=O)c1nc(C)n(CCO)c1C2=O`, the IC50 in “cells [1]” is above 100 µM. The Activity result in data set [2] is “Toxic”.

`CCCCOC(=O)c1ccc(NC(=O)Nc2cc(C)ccc2C)cc1` showed an IC50 in “cells [1]” above 100 µM. In data set [2], the Activity entry was “Toxic”.

On to `O=C(Nc1ccc(I)cc1)c1cccc(I)c1`, for which, in “cells [1]”, the IC50 was above 100 µM. Besides, the Activity entry in data set [2] is given as “Toxic”.

As for `O=C(O)c1ccc(C(=O)O)c(C(=O)Nc2ccc3c(c2)-c2ccccc2C3)c1`, the IC50 in the data set “cells [1]” was above 100 µM. In addition, the Activity result in data set [2] is “Toxic”.

For the compound `O=C(Nc1ccc(I)cc1C(=O)O)c1ccc(Cl)cc1`, the IC50 in the data set “cells [1]” is above 100 µM. Moreover, the Activity result in data set [2] is listed as “Toxic”.

Take `CC(=O)CC(=O)Nc1ccc(Cc2ccc(NC(=O)CC(C)=O)cc2)cc1`: the IC50 in “cells [1]” was above 100 µM. Further, the Activity result in data set [2] was “Toxic”.

Consider `Cc1ccc(N2C(=O)c3ccc(C(=O)OCC(C)C)cc3C2=O)cc1C`, for which the IC50 in the data set “cells [1]” was above 100 µM. Besides, in data set [2], the Activity entry is given as “Toxic”.

Turning to `O=C(CN1CCCCC1)Nc1ccc(Cc2ccc(NC(=O)CN3CCCCC3)cc2)cc1`, in the data set “cells [1]”, the IC50 is above 100 µM. Moreover, in data set [2], the Activity result is “Toxic”.

On to `Cc1c(NC(=O)c2cccc(I)c2)ccc([N+](=O)[O-])c1C`, for which, in the data set “cells [1]”, the IC50 is above 100 µM. For the same compound, in data set [2], the Activity result was “Toxic”.

For `CC(=O)Nc1ccc(Cc2ccc(NC(C)=O)cc2)cc1`, the half-maximal inhibitory concentration (IC50) in “cells [1]” was above 100 µM. For the same compound, the Activity entry in data set [2] was “Toxic”.

In turn, `O=C(Nc1cc(Cl)c(Cl)cc1Cl)Nc1cc(Cl)c(Cl)cc1Cl` came in with an IC50 in the data set “cells [1]” above 100 µM. Also, the Activity result in data set [2] is given as “Toxic”.

`O=C(Nc1ccc(Cc2ccc(NC(=O)c3cccc([N+](=O)[O-])c3)cc2)cc1)c1cccc([N+](=O)[O-])c1` yielded an IC50 in “cells [1]” above 100 µM. The Activity entry in data set [2] is “Toxic”.

Regarding `COc1ccccc1C(=O)c1c(C(=O)O)ccc2ccccc12`, the IC50 in the data set “cells [1]” was above 100 µM. Moreover, in data set [2], the Activity entry is on record as “Toxic”.

As to `C=CCSC1=N/C(=C\c2ccccc2Br)C(=O)S1`, in the data set “cells [1]”, the IC50 was above 100 µM. Besides, the Activity result in data set [2] is given as “Toxic”.

Consider `O=C(Nc1ccc(NC(=O)c2cccc3ccccc23)cc1)c1cccc2ccccc12`, for which the IC50 in “cells [1]” is above 100 µM. Further, in data set [2], the Activity result was “Toxic”.

In turn, `Cc1ccc(S(=O)(=O)Nc2ccccc2N(C)S(=O)(=O)c2ccc(C)cc2)cc1` had an IC50 in “cells [1]” above 100 µM. In addition, the Activity result in data set [2] is given as “Toxic”.

As for `O=C(CN1CCCC1)Nc1ccc(Cc2ccc(NC(=O)CN3CCCC3)cc2)cc1`, the values for the Survival in the data set with Mus musculus [3] and in the data set with Mus musculus [4] were 141.5 days and 132.3 days, respectively. In addition, the result in the data set on GT1-7 was inactive. Further, the values for the Activity in the data set listed under Mus musculus [5] and in the data set filed under Mus musculus [7] were 3.9 ×10⁻⁶ M and “Stable”, respectively. In the data set “cells [6]”, the IC50 is 1.35 µM.

`O=C(O)/C=C/C(=O)Nc1ccc(Cc2ccc(NC(=O)/C=C/C(=O)O)cc2)cc1` displayed an IC50 in the data set “cells [1]” above 100 µM. Besides, the Activity result in data set [2] is listed as “Toxic”.

As for `O=C1C=CC(=O)N1c1ccc(Cc2ccc(N3C(=O)C=CC3=O)cc2)cc1`, the IC50 in the data set “cells [1]” was above 100 µM. The Activity result in data set [2] was “Toxic”.

As to `O=C(Nc1ccc(I)cc1)c1ccccc1I`, the IC50 in “cells [1]” was above 100 µM. Moreover, the Activity entry in data set [2] is on record as “Toxic”.

Regarding `CC1CCCN(C(=O)Nc2ccc(Cc3ccc(NC(=O)N4CCCC(C)C4)cc3)cc2)C1` (configuration not stated), the IC50 in “cells [1]” is above 100 µM. For the same compound, the Activity result in data set [2] was “Toxic”.

`O=C1C=CC(=O)N1c1ccc(Cc2ccc(N3C(=O)C=CC3=O)c(Cl)c2)cc1Cl` displayed an IC50 in the data set “cells [1]” above 100 µM. In addition, the Activity entry in data set [2] is “Toxic”.

Turning to `COc1ccc(C(=O)N=C2C=C(Br)C(=O)C(Br)=C2)cc1`, the IC50 in the data set “cells [1]” was above 100 µM. Further, the Activity entry in data set [2] was “Toxic”.

For the origin of these results see ChEMBL document CHEMBL1156484, “Hot spots in prion protein for pathogenic conversion” (Proc Natl Acad Sci U S A, 2007).
